Screening data deposited in PubChem by several laboratories.
Sampled rows, rich in hits. Any-hit rate of the full collection: about 1.5%.
CaV13 FRET inh: Primary screen for inhibitors of IQ motif and Ca2+-dependent inactivation inhibitor domain binding in CACNA1D, Förster resonance energy transfer in living cells, …; AID 743397; inhibition, % at 12.3 µM; HEK cells, CFP/YFP FRET ICDI-IQ, plate reader, 10 min; percent FRET-ratio fall versus neutral wells; actives 0.098% (n = 340,000);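 active = mean replicate inhibition of at least 30% and at least 1% of replicates passing that level; inconclusive = only one of the two criteria is met; inactive = neither criterion is met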;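 note: 0% = median of the neutral control wells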
Hck Nef HTS: blocks Nef-activated human Hck kinase | P08631 | actives 0.68% (n = 220,000) | inhibition, % at 20 µM | Recombinant Hck-YEEI plus Nef, Z-Lyte FRET kinase assay;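 active = Hck-Nef kinase inhibition above about 50%, limit read from the data; inactive = inhibition below that limit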;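 note: 0% = DMSO with Hck plus Nef and 100% = Hck alone without Nef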
Target sequence (P08631 whole entry, looked up): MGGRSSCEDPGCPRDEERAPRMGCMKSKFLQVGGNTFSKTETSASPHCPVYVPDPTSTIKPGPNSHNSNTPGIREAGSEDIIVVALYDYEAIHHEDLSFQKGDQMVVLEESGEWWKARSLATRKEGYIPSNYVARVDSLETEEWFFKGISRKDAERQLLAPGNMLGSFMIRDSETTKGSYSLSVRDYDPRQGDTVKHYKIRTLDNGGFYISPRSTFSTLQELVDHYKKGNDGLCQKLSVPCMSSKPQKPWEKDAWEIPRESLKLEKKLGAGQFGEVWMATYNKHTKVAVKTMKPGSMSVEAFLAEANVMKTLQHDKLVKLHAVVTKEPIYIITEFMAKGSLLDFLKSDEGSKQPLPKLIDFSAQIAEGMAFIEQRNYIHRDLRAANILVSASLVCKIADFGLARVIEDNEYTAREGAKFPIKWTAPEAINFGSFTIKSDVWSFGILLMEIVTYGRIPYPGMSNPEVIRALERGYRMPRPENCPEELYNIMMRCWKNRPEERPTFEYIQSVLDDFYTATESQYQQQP
Runt-SMMHC FRET: blocks binding of human RUNX1 Runt domain to CBFb-SMMHC; Q01196+Q13951; Cerulean-Runt/Venus-CBFb-SMMHC FRET ratio 530/480, 1 h; inhibition, % at 20 µM; actives 0.74% (n = 220,000);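 active = mean inhibition across duplicate retests at 20 µM reaching about 50%, limit read from the data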;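 note: 0% = DMSO wells and 100% = wells with excess untagged CBFb-SMMHC; inhibitors lower the FRET ratio by blocking Runt binding to CBFb-SMMHC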
RanGTP-Impb inh: inhibitors of RanGTP-importin-beta interaction, primary screen, biochemical, FRET, CFP-Ran, YFP-importin-beta, homogeneous | cell-free CFP-Ran/YFP-importin-beta FRET ratio | actives 1.1% (n = 300,000) | inhibition, % (test concentration not listed);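 active = more than half of the replicate wells show a fall in the fluorescence ratio signal beyond about 16%, limit read from the data, passing the limit was not always enough; inconclusive = exactly half of the replicate wells pass the set limit; inactive = fewer than half of replicates pass the limit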;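 note: 0% = DMSO wells and 100% = Ran loaded with GDP instead of GTP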
Runt-CBFb FRET: Runt domain-CBFb interaction inhibition; Cerulean-Runt/Venus-CBFb FRET ratio 530/480, 1 h; inhibition, % at 20 µM; actives 0.46% (n = 220,000); AID 1496;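 active = inhibition over about 50% at 20 µM in the single-dose screen, limit read from the data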;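 note: 0% = DMSO wells and 100% = excess unlabeled CBFb competitor control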
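Assay system: Cerulean-Runt domain fusion protein, energy donor; Signal: fluorescence energy transfer, 422 nm excitation, 530/480 nm emission; Timing: 1 h compound exposure, room temperature; Control set: unlabeled CBFb; Medium: Tris buffer pH 7.5 with salts and BSA; Compound: single test concentration of 20 µM, 1% DMSO final; Probe or stimulus: Venus-CBFb 100 nM.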
YIC counter: counter-screen for RanGTP-importin-beta inhibitors: YIC FRET probe | shares compounds with RanGTP-Impb inh | Purified YIC probe, intramolecular FRET ratio YFP/CFP | IC50, µM | actives 40% (n = 1,000);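 active = fitted half-maximal inhibitory concentration no more than tenfold above the top dose tested; inconclusive = flat fit with 30 to 70% activity, or poor fit; inactive = half-maximal concentration beyond tenfold above the top dose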
Starred values were filed as active, the others as inactive; ? = inconclusive; nt = not tested or not shown.

SMILES | CaV13 FRET inh | Hck Nef HTS | Runt-SMMHC FRET | RanGTP-Impb inh | Runt-CBFb FRET | YIC counter
N=c1oc2ccccc2cc1-c1nc(-c2ccc(Cl)cc2)cs1 | -4 | -1 | -150 | 17* | -46 | 32*
O=[N+]([O-])c1ccc(Nc2c3ccccc3nc3ccccc23)cc1 | -3 | 22 | 23 | 25* | 48 | >50
CCCCn1c(N)c(N(CCOC)C(=O)CN2c3ccccc3CC2C)c(=O)[nH]c1=O (centres undefined) | -18 | 17 | 31 | 38* | 33 | >50
CC(=O)Nc1c2c(nn1-c1ccc(Cl)cc1)CSC2 | -8 | nt | nt | 4 | nt | nt
CC(=O)N(c1ccc(Cl)cc1)c1c[nH]c2ccccc12 | -5 | 0 | 1 | 26* | -1 | >50
COc1ccccc1C(=O)Nc1ccc(OCC(=O)N2CCCCC2C)cc1 (centres undefined) | -5 | nt | nt | nt | nt | nt
CN1CCc2c(sc3nc(SCC(N)=O)n(-c4ccc(Cl)cc4)c(=O)c23)C1 | -5 | nt | nt | 12 | nt | nt
NS(=O)(=O)c1ccc(CCNC(=O)c2ccc([N+](=O)[O-])s2)cc1 | -3 | nt | nt | 2 | nt | nt
CCCC(=O)Nc1nn(CC)c2nc3ccc(C)cc3cc12 | -4 | nt | nt | ? | nt | nt
COC(=O)/C=c1/s/c(=C(/C#N)C(=O)NCc2ccccc2)n(-c2ccccc2)c1=O | -9 | -2 | -16 | 1 | -12 | nt
COCCCn1c(C(=O)NCCN2CCOCC2)cc2c(=O)n3ccccc3nc21 | -3 | nt | nt | 6 | nt | nt
COc1cc2c(C(=O)NCc3ccc4c(c3)OCO4)cn(CC(C)C)c(=O)c2cc1OC | nt | 2 | -5 | 1 | -2 | nt
C[C@H](NCc1c[nH]c2ccccc12)c1ccccc1 | -9 | nt | nt | -1 | nt | nt
Cc1cccc(C2=NN(c3ccc(Br)cc3)[C@@H](C(=O)N3CCOC3=O)[C@@H]2c2ccc(F)cc2)c1 | -4 | 1 | 56 | 18* | 18 | 35*
Cc1nn(CC(=O)N2CCN(c3ccccc3)CC2)c(=O)c2cccn12 | -7 | nt | nt | -2 | nt | nt
O=c1cc(N2CCc3ccccc3C2)[nH]c(=O)n1C1CCCCC1 | nt | 0 | 2 | 54* | 0 | >50
CC(Sc1nncs1)C(=O)Nc1ccc(S(=O)(=O)Nc2ncccn2)cc1 (centres undefined) | -6 | nt | nt | nt | nt | nt
COc1cc2cc(CCCOC(=O)c3ccc(C(F)(F)F)cc3)oc(=O)c2cc1OC | -9 | nt | nt | nt | nt | nt
Cc1ccccc1-n1cnc2cc(NCc3cccs3)ccc21 | nt | 1 | 6 | 22* | 0 | >50
CC(C)CN(Cc1c(O)ccc2ccccc12)CC(C)C | -5 | -4 | -2 | 20* | 8 | >50
C=CCn1c(SCCOc2ccc(OC)cc2)nnc1C(CO)NC(=O)c1ccc(OC)cc1 (centres undefined) | -8 | -11 | -5 | 19* | 2 | >50
CCN(C(=O)c1c(C)cc(=O)oc1C)c1ccc2c(c1)OCO2 | -3 | -2 | -3 | 17* | 4 | >50
Cc1cc(NCCN(C)C)n2nc(-c3cccs3)cc2n1 | -7 | 6 | 7 | 17* | 4 | 24*
O=C(NCc1ccccn1)c1ccc(Cl)c(NC2=NC3CS(=O)(=O)CC3S2)c1 (centres undefined) | -7 | nt | nt | -2 | nt | nt
C[C@@H]1CN([C@@H](C)CO)C(=O)CCCn2nncc2CO[C@H]1CN(C)S(=O)(=O)c1cccc(F)c1 | -9 | nt | nt | nt | nt | nt
SMILES | CaV13 FRET inh | Hck Nef HTS | Runt-SMMHC FRET | RanGTP-Impb inh | Runt-CBFb FRET | YIC counter
CC(C)Sc1nnc(CNC(=O)C23CC4CC(CC(C4)C2)C3)n1C1CCCCC1 | -5 | 0 | -6 | 20* | -8 | >50
CCOC(=O)C1=C(C)NC2=C(C(=O)C(C(=O)OCC)C(c3ccc(OC)cc3)C2)C1c1ccccn1 (centres undefined) | -3 | 11 | 75* | 18* | 39 | 28*
COc1ccc(NC(=O)CCCn2cnc3ccccc3c2=O)c(OC)c1 | -5 | nt | nt | 4 | nt | nt
O=c1c2ccccc2sc2ccc(C#CC3(O)CCCCC3)cc12 | -10 | nt | nt | 30* | nt | 22*
O=c1cc(CN2CCN(Cc3ccccc3)CC2)c2ccc(O)cc2o1 | -3 | nt | nt | 38* | nt | 10*
CSCC(C)N1CCC(N2CCC(C(=O)NCc3ccccn3)CC2)CC1 (centres undefined) | -5 | nt | nt | 19* | nt | >50
Cc1cn([C@H](C(=O)NCCCCCCCCCCC(=O)N2CCN(C(=O)OC(C)(C)C)CC2)[C@@H](C)O)nn1 | -5 | nt | nt | nt | nt | nt
Cc1cc(C2C(C#N)=C(N)SC(N)=C2C#N)c(C)s1 | nt | -6 | 32 | 34* | 24 | >50
CCCOc1ccc(C2C(C(=O)OC)=CN(CCOC)C=C2C(=O)OC)cc1 | -4 | 56* | nt | 25* | 88* | 17*
CCOCCCNC(=O)NC(=O)CN1CCN(S(=O)(=O)c2ccc3c(c2)OCCO3)CC1 | -5 | -9 | 2 | 19* | 1 | >50
COc1ccc(-n2c(=O)c(CCC(=O)N3CCN(c4cccc(OC)c4)CC3)nc3ccccc32)cc1 | -6 | nt | nt | nt | nt | nt
COc1ccc(CCn2c(=N)c(C(=O)NCC3CCCO3)cc3c(=O)n4cccc(C)c4nc32)cc1 (centres undefined) | -9 | nt | nt | 29* | nt | 14*
CO/N=C\c1cc(C(=O)c2ccc(Cl)cc2Cl)cn1C | -3 | -31 | 3 | 32* | 0 | >50
Cc1c(CC(=O)O)c(=O)oc2c(C)c3occ(-c4ccc(F)cc4)c3cc12 | -5 | nt | nt | 24* | nt | >50
O=S(=O)(NC1=NCCCCC1)c1cc(F)ccc1F | -6 | nt | nt | nt | nt | nt
CC(=O)c1c(O)cc2c3c1OC(C)(C)C1CCC(C)(CC31)O2 (centres undefined) | -7 | nt | nt | nt | nt | nt
CCc1ccc(C(=O)CSc2ncn[nH]2)cc1 | -3 | 1 | -3 | 18* | 1 | >50
N#CC1=C(N)N(c2ccccc2C#N)C2=C(C(=O)CCC2)C1c1ccsc1 (centres undefined) | -6 | 1 | 18 | 30* | 15 | nt
Cc1ccc(Cn2ccc(NC(=O)c3noc4c3CCc3ccccc3-4)n2)cc1 | nt | -3 | -6 | 33* | 2 | >50
COC(=O)C(=CC(=CN(C)C)C=C(C(=O)OC)C(=O)OC)C(=O)OC | -5 | 14 | -2 | -1 | 5 | nt
Cc1nn(-c2ccc(Cl)cc2)c(=O)c2ccccc12 | -4 | 10 | 5 | -2 | 2 | nt
CC(NC(=O)CNC(=O)C1CCCCC1)c1ccc(S(N)(=O)=O)cc1 (centres undefined) | -3 | nt | nt | -1 | nt | nt
Cc1cc(C)nc(SC(C(=O)O)c2ccccc2)n1 (centres undefined) | -3 | 1 | 3 | 3 | 0 | nt
COC(=O)C1=CN(Cc2ccccc2)C=C(C(=O)OC)C1c1cc(F)ccc1F | -2 | nt | nt | 24* | nt | 21*
NC(=O)Nc1ccc(C(=O)OCC(=O)N2CCCC2=O)cc1 | -2 | nt | nt | nt | nt | nt
Cc1ccc(Nc2nc(N/N=C\c3ccc4c(c3)OCO4)nc(N3CCOCC3)n2)cc1 | -6 | 11 | 3 | 0 | 2 | nt
c1ccc2c(c1)nc(NCC1CCCO1)c1nnnn12 (centres undefined) | -5 | 0 | 28 | 23* | 18 | 28*
